Only some compounds are listed: those with a hit (about 3.1% of all), similar ones and a draw of the others.
KCNK3 block = human KCNK3 channel inhibitors, primary screen, CHO cells, FluxOR thallium flux, B-score | FluxOR fluorescence; active compounds read low | AID 602410, 2012 | B-score at 10 µM | Potassium channel subfamily K member 3 (Homo sapiens), O14649 | 0.84% of 340,000 active;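 active = B-score under library mean minus 4 SD, starting fluorescence ratio at most library mean plus 5 SD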;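 note: more negative B-score means stronger inhibition of thallium flux through KCNK3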
KCNQ1 block = inhibitors of human KCNQ1 channel, primary screen, cell-based, thallium flux, high-throughput; B-score at 10 µM; AID 2642, 2010; CHO-K1 KCNQ1, FluxOR thallium flux fluorescence; active compounds read high; 1.3% of 310,000 active;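 active = compounds whose thallium flux B-score, printed positive for inhibition, exceeds three library SD while starting fluorescence stays within three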;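 note: channel opened by potassium depolarization with thallium stimulus after 20 min compound exposure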
hERG protect = hERG rescue from dofetilide block, primary screen, cell-based, CHO-hERG, FluxOR thallium flux, dofetilide IC70. Voltage-gated inwardly rectifying potassium channel KCNH2 (Homo sapiens), Q12809. activation (rescue from dofetilide block), less the hit threshold, % at 10 µM. AID 1511, 2009. dofetilide IC70 present. 0.51% of 310,000 active;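 active = activation above the mean of controls blocked by dofetilide plus 5 SD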;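 note: thallium influx through hERG after potassium depolarization seen as dye fluorescence rise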
KCNK9 inh = KCNK9 potassium channel inhibitors, primary screen, HEK293 cells, thallium flux; Potassium channel subfamily K member 9 (Homo sapiens), Q9NPC2; FluxOR thallium flux fluorescence; active compounds read low; B-score at 10 µM; 1.2% of 310,000 active; AID 488922, 2010;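 active = ratio B-score over 3 SD below the library mean, with starting fluorescence within 5 SD of its mean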;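 note: negative B-score means less thallium flux so channel inhibition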
Target sequence (Q9NPC2 whole entry, looked up): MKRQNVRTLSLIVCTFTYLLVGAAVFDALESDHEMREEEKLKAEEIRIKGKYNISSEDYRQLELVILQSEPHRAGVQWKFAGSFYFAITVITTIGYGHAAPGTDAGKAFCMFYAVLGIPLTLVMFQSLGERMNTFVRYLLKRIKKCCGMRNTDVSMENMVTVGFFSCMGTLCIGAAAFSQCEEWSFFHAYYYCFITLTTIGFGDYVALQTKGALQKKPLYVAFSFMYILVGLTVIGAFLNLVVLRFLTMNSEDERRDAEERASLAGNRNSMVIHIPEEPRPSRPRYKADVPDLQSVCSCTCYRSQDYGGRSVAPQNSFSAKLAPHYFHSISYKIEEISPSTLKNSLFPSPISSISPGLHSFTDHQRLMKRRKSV
KCNQ1 pot = potentiators or activators of KCNQ1 channel, primary screen, cell-based, thallium flux, high-throughput; Potassium voltage-gated channel subfamily KQT member 1 (Homo sapiens), P51787; CHO-K1 KCNQ1, thallium flux FluxOR fluorescence; active compounds read high; B-score at 10 µM; 0.35% of 310,000 active; AID 2648, 2010;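 active = fluorescence ratio B-score, a plate-corrected score, at least three library SD, with initial intensity B-score within 5 SD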
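assay system = KCNQ1-transfected CHO-K1 cells | medium = assay buffer with matched DMSO | probe or stimulus = depolarizing K+/Tl+ stimulus, K2SO4 and Tl2SO4 each 12.5 mM in 5x stock | dosing = single dose | incubation = dye 90 min, compound 20 min, room temperature | detection = kinetic FluxOR fluorescence, 10 s baseline plus 110 s post-stimulus | evaluation = ratio B score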
* marks the source's active call; other numbers are inactive results; i = inactive; . = no result shown.

SMILES | KCNK3 block | KCNQ1 block | hERG protect | KCNK9 inh | KCNQ1 pot
COc1ccc(C(C[N+](=O)[O-])c2c(-c3ccccc3)cc3ccccn23)cc1OC (stereo not given) | i | i | -16 | i | i
COc1ccc(NC(=O)C(=O)NNC(=O)COc2ccc(OC)cc2)cc1 | i | i | 7.8* | i | i
CCN1CCN(CC(=O)N2CCCC(C(=O)c3ccc(Oc4ccccc4)cc3)C2)CC1 (stereo not given) | i | i | 5.5* | i | i
CC(C)OC(=O)Nc1ccc2c(c1)N(C(=O)N1CCN(C)CC1)c1ccccc1CC2 | i | i | -6 | i | i
Cc1ccc(C)c(COC(=O)c2cccc(S(=O)(=O)N3CCCC3)c2)c1 | i | . | . | . | .
CC(NC(=O)NC1CCCCC1)C(c1cccs1)N1CCN(Cc2ccccc2)CC1 (stereo not given) | i | i | -10 | i | i
COc1cc(C(C[N+](=O)[O-])c2c(N)n(C)c(=O)n(C)c2=O)ccc1O (stereo not given) | i | 6* | -3 | i | i
CC(C)(C)C(=O)NCCCc1nc2ccccc2n1CCCOc1ccc(Cl)cc1 | i | i | -10 | -7.3* | i
COc1ccc(Nc2oc(COc3ccccc3F)nc2C#N)cc1 | i | i | -10 | -8* | i
CCOC(=O)CC1=C(C(=O)OCC)C(c2cccnc2)C(C#N)=C(N)O1 (stereo not given) | i | i | -12 | i | i
O=C(c1cc(NC(=O)C23CC4CC(CC(C4)C2)C3)cc(NC(=O)C23CC4CC(CC(C4)C2)C3)c1)N1CCCCC1 | . | 10* | -7 | i | i
COc1cccc(NC(=O)CN(C)C(=O)CCN2C(=O)C3CC=CCC3C2=O)c1 (stereo not given) | i | . | . | . | .
CN(C)c1oc(-c2ccccc2[N+](=O)[O-])nc1C#N | i | i | 4.7* | i | i
O=C(CN1C(=O)NC2(CCCCCCC2)C1=O)NCc1ccccc1 | i | . | . | . | .
CC(C)CC(=O)NC(=S)Nc1nc(-c2cccc3ccccc23)cs1 | i | i | 0 | i | 34*
COc1ccc(Nc2oc(COc3ccc(OC)cc3)nc2C#N)cc1 | i | i | -8 | i | i
COc1cccc(C(=O)NNC(=O)C(=O)Nc2cccc3ccccc23)c1 | i | i | 43* | i | 36*
Cc1nn(C(C)C(=O)NCCN2CCCCCC2)c(=O)c2nn(-c3ccccc3)c(C)c12 (stereo not given) | i | i | -5 | i | i
O=C(CN(Cc1ccccc1)C(=O)c1ccco1)NCc1ccc(F)cc1 | i | i | -6 | i | i
COc1ccccc1Nc1nnc(SCC(=O)Nc2nc(-c3ccc(F)cc3)cs2)s1 | i | i | 4 | i | i
COC(=O)CN1C(c2ccc(OC)cc2)=Nc2ccc(Cl)cc2C1c1ccccc1 (stereo not given) | i | i | -10 | i | i
CC1(C)OC(=O)N(c2ccccc2)C12C=Cc1cc(Br)ccc1O2 (stereo not given) | i | i | -7 | -7.2* | i
CC1=C(C(=O)Nc2ccccc2)C(c2ccco2)C(C#N)=C(SCC(=O)Nc2cccc(C)c2C)N1 (stereo not given) | i | i | -7 | i | i
Cc1ccc(NC(=O)C(=O)NN=C2CCCC2)cc1C | i | i | -6 | i | i
O=C(N/N=C/c1ccccc1)c1ccc(OCc2ccccc2)cc1 | i | i | -17 | i | i
SMILES | KCNK3 block | KCNQ1 block | hERG protect | KCNK9 inh | KCNQ1 pot
CC(C)(C)Cc1nnc(NC(=O)c2ccco2)s1 | i | i | 18* | i | i
O=C(Nc1nc(-c2ccccc2)c(-c2ccccc2)o1)c1ccc(F)cc1 | i | i | 5.6* | i | 56*
Cc1ccc(-c2[nH]c(-c3ccc(C(=O)O)cc3)nc2-c2ccccc2)cc1 | i | i | -12 | i | i
COc1ccc(C(=O)C2CCCN(Cc3cccn3-c3ccccn3)C2)cc1F (stereo not given) | i | i | -29 | i | i
CCOc1ccc(NC(=O)CCNC(=O)C2CCN(S(=O)(=O)c3ccccc3)CC2)cc1 | i | i | -7 | i | i
Oc1[nH]c2ccc(Br)cc2c1N=NC(=S)Nc1ccc(F)cc1 | i | i | -13 | i | i
CCN1c2ccccc2-c2nc3ccccc3n2C1c1ccccn1 (stereo not given) | -10* | i | -9 | i | i
Cc1sc2nc(SCC(=O)N(CCO)CCO)n(C3CCCCC3)c(=O)c2c1C | i | i | -1 | i | i
CCN(CC)S(=O)(=O)c1csc(C(=O)NCc2ccccc2)c1 | i | i | -9 | i | i
O=C(CN1C(=O)CCSc2ccc(S(=O)(=O)N3CCCC3)cc21)NCc1ccccc1Cl | i | i | -5 | i | i
O=[N+]([O-])c1ccc(CNc2cccc(Cl)c2)s1 | i | 6* | -7 | i | i
COc1ccc(/C=N/NC(=O)c2ccc(C)cc2)cc1CN1CCN(c2ccc(F)cc2)CC1 | i | i | -19 | i | i
CCN1CCCc2cc(CN(CCN3CCOCC3)C(=S)Nc3ccc(C)cc3)ccc21 | i | i | -6 | i | i
CCOC(=O)C1CCN(S(=O)(=O)c2ccc3c4c2CC(=O)N4CC(C)S3)CC1 (stereo not given) | i | i | -11 | i | i
CC(=O)C(=Nc1ccc(Cl)cc1Cl)NNc1cccc(Cl)c1 | i | 10* | -9 | i | i
CS(=O)(=O)Nc1ccc(C2=NN(S(=O)(=O)c3ccccc3)C(c3cccs3)C2)cc1 (stereo not given) | i | i | -7 | -8.1* | i
CCCCC(=O)Nc1ccc(NCc2ccc(C)s2)cc1 | i | i | 8.6* | i | i
CC(C)(C)NC(=O)C1CCN(S(=O)(=O)c2cccc(C(F)(F)F)c2)CC1 | i | i | -9 | i | i
CCOc1ccccc1NC(=O)NNS(=O)(=O)c1cc(OC)ccc1OC | i | i | -6 | i | i
CCN(c1cccc(C)c1)S(=O)(=O)c1c(C)[nH]c(=O)[nH]c1=O | i | i | 1 | i | i
O=C1C(=O)N(CCN2CCOCC2)C(c2cccnc2)/C1=C(/O)c1ccc(Cl)cc1 (stereo not given) | i | i | 5.5* | i | i
O=C(NC(=S)Nc1nc(-c2ccc(Br)cc2)cs1)c1ccco1 | i | i | 6.3* | i | i
O=C1C(Cl)=C(NS(=O)(=O)c2ccc([N+](=O)[O-])cc2)C(=O)c2ccccc21 | i | 6* | -23 | i | i
CC(C)CC(=O)Nc1cccc(-c2nc3ccccc3o2)c1 | i | i | -13 | -7.7* | i
CC1(C)CC(=O)C=C(c2cccc3c2oc2ccccc23)C1 | i | 6* | -8 | i | i
Cc1[nH]c(-c2ccccn2)nc(=S)c1Cl | i | i | 52* | i | 41*
CCCCOC(=O)c1ccc(NC(=S)NC(=O)c2c(Cl)cnn2C)cc1 | i | i | 15* | i | 8*
COc1ccc(C(=S)N2CCOCC2)cc1OC(=O)c1ccc([N+](=O)[O-])cc1 | i | i | -4 | i | i
CN(C)CCCOC(=O)c1ccc(Cl)cc1 | i | i | 4.8* | i | i
